Test results published in paper PMC11701428 (RSC Advances, 2025).

How the values were obtained:
EGFR = EGFR (Homo sapiens, UniProt P00533); experiment: EGFR-TK enzyme inhibition; assay type: biochemical; details: for percentage of inhibition of EGFR: concentration not given
PARP-1 = PARP-1 (Homo sapiens, UniProt P09874); experiment: PARP-1 enzyme inhibition; assay type: biochemical; details: for percentage of inhibition of PARP-1: concentration not given
HepG2 cells [1] = experiment: Annexin V/PI staining flow cytometry; assay type: cell-based; details: HepG2, treated at IC50 for 48 h
HepG2 cells [2] = experiment: Cell cycle analysis by flow cytometry in HepG2 cells; assay type: cell-based; details: HepG2, treated at IC50 for 48 h
Method in brief: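 Flow cytometric cell-phase distribution of HepG2 cells. Cells were left untreated or given test compound at its IC50 for 48 h. Data are mean ± SD of three independent runs.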

[3] = system: apoptosis-related genes (P53, Bax, caspases 3, 8, 9, BCL-2) in HepG2 cells; experiment: RT-PCR gene expression of apoptosis-related genes in HepG2 cells; assay type: cell-based; details: HepG2, IC50, 48 h, normalized to β-actin
HepG2 cells [4] = experiment: MTT cytotoxicity assay against HepG2 cells; assay type: cell-based; details: read-out: IC50 ± SD HepG2, mean ± SD of three independent trials
Method in brief: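 HepG2 cells (NCI Cairo) grown in RPMI-1640 with L-glutamine, 10% FBS and 1% penicillin–streptomycin at 37 °C, 5% CO2. Plated in triplicate at 5 × 10^4 cells; next day treated at 0.01, 0.1, 1, 10 and 100 μM. Viability measured by MTT relative to control, IC50 computed. Mean ± SD of three independent trials.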

Chain of PARP-1 (P09874 whole entry): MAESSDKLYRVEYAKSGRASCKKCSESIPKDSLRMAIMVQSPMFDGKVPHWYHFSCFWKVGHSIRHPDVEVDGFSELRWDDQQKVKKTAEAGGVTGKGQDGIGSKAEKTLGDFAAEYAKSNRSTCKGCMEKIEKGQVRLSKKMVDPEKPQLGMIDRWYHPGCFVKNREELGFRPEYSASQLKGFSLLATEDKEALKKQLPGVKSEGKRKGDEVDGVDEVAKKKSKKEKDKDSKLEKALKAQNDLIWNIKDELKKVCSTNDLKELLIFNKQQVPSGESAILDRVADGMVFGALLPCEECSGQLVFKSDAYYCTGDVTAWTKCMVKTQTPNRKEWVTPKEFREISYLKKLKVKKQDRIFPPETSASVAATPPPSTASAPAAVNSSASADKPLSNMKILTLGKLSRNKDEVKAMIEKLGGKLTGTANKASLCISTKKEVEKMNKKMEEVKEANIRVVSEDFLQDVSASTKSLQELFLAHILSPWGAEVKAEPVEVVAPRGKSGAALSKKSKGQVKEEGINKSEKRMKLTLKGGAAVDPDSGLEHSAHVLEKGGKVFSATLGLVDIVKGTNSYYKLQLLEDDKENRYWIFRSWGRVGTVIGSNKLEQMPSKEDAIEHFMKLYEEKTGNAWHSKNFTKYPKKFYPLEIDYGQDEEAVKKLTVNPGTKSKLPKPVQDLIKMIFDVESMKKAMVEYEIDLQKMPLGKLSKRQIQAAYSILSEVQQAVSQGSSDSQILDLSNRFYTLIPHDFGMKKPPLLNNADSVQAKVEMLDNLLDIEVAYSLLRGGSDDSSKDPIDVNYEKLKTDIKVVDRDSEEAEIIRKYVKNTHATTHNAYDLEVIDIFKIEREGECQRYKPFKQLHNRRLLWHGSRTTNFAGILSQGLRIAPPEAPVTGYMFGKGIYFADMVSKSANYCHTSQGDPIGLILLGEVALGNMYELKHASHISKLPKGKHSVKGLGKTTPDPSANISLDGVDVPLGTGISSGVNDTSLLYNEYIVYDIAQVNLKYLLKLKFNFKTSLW
Chain of EGFR (P00533 25-1210): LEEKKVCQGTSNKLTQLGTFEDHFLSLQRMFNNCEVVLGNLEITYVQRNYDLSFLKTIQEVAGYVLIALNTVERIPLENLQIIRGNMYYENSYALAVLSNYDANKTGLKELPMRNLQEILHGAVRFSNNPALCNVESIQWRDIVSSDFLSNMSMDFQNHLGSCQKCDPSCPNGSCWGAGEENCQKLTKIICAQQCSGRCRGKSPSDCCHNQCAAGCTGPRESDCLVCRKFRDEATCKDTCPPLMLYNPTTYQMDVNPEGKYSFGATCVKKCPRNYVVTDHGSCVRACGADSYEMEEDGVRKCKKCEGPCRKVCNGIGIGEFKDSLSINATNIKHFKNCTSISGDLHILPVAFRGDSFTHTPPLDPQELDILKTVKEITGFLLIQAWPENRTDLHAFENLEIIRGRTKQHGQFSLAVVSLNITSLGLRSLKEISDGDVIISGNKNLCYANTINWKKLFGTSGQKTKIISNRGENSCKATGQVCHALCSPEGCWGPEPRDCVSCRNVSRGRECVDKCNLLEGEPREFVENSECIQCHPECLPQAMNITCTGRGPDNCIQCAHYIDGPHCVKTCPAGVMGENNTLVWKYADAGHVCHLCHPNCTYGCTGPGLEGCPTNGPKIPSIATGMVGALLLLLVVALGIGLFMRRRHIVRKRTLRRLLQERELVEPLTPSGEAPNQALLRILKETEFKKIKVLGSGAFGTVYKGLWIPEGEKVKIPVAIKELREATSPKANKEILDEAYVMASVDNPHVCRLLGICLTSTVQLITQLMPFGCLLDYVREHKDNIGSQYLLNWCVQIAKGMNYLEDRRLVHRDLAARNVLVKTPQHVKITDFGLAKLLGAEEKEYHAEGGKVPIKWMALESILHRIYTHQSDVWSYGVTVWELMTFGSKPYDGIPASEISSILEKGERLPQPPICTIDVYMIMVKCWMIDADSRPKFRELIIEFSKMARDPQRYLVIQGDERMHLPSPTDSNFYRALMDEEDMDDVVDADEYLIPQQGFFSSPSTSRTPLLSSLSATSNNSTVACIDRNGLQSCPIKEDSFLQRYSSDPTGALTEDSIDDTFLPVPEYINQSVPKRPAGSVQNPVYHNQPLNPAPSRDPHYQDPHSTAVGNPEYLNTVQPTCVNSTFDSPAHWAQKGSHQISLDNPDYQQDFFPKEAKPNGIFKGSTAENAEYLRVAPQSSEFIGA

Compound	IC50 (EGFR)	percentage of inhibition of EGFR (EGFR)	IC50 (PARP-1)	percentage of inhibition of PARP-1 (PARP-1)	IC50 (HepG2 cells [4])	further results
Cc1c(C(=O)[C@H]2[C@H](c3cc4ccccc4o3)C3CCCN3[C@]23C(=O)Nc2ccc(F)cc23)nnn1-c1c(Cl)cc(Cl)cc1Cl (stereo partly drawn) [4g, (1′S,2′S,3R)-1′-(Benzofuran-2-yl)-5-fluoro-2′-(5-methyl-1-(2,4,6-trichlorophenyl)-1H-1,2,3-triazole-4-carbonyl)-1′,2′,5′,6′,7′,7a′-hexahydrospiro[indoline-3,3′-pyrrolizin]-2-one]					8900 ± 300 nM	
Cc1c(C(=O)/C=C/c2cc3ccccc3s2)nnn1-c1c(Cl)cc(Cl)cc1Cl [1b, (E)-3-(Benzo[b]thiophen-2-yl)-1-(5-methyl-1-(2,4,6-trichlorophenyl)-1H-1,2,3-triazol-4-yl)prop-2-en-1-one]					8500 ± 400 nM	

Further lines, with some results ahead:

IC50 (EGFR)	percentage of inhibition of EGFR (EGFR)	IC50 (PARP-1)	percentage of inhibition of PARP-1 (PARP-1)	Compound	IC50 (HepG2 cells [4])	further results
74.6 ± 1.8 nM	94.1%	2.01 ± 0.1 nM	95.2%	Cc1c(C(=O)[C@H]2[C@H](c3cc4ccccc4o3)C3CCCN3[C@]23C(=O)Nc2cc(Cl)ccc23)nnn1-c1c(Cl)cc(Cl)cc1Cl (stereo partly drawn) [4a, (1′S,2′S,3R)-1′-(Benzofuran-2-yl)-6-chloro-2′-(5-methyl-1-(2,4,6-trichlorophenyl)-1H-1,2,3-triazole-4-carbonyl)-1′,2′,5′,6′,7′,7a′-hexahydrospiro[indoline-3,3′-pyrrolizin]-2-one]		early apoptosis cell population (HepG2 cells [1]): 12.1%; induction of apoptosis versus untreated control (HepG2 cells [1]): 6.62 fold; late apoptosis cell population (HepG2 cells [1]): 0.95%; cells in necrosis (HepG2 cells [1]; untreated 0.61%): 0.58%; cell population in total apoptosis (HepG2 cells [1]; untreated 1.97%): 13.05%; cell population in S-phase (HepG2 cells [2]; control 30%): 33%; cell population in G2/M-phase (HepG2 cells [2]; control 34%): 42%; Bax gene expression fold change ([3]; 2^−ΔΔCT): 4.6 fold; P53 gene expression fold change ([3]; 2^−ΔΔCT): 9.3 fold; caspase 3 gene expression fold change ([3]; 2^−ΔΔCT): 5.6 fold; caspase 8 gene expression fold change ([3]; 2^−ΔΔCT): 3.5 fold; caspase 9 gene expression fold change ([3]; 2^−ΔΔCT): 8.6 fold; BCL-2 gene expression (fold, decrease) ([3]; anti-apoptotic gene, decreased): 0.37 fold
116 ± 3.1 nM	84.3%	18.4 ± 1 nM	86.6%	Cc1c(C(=O)[C@H]2[C@H](c3cc4ccccc4s3)C3CCCN3[C@]23C(=O)Nc2ccc(F)cc23)nnn1-c1c(Cl)cc(Cl)cc1Cl (stereo partly drawn) [4f, (1′S,2′S,3R)-1′-(Benzo[b]thiophen-2-yl)-5-fluoro-2′-(5-methyl-1-(2,4,6-trichlorophenyl)-1H-1,2,3-triazole-4-carbonyl)-1′,2′,5′,6′,7′,7a′-hexahydrospiro[indoline-3,3′-pyrrolizin]-2-one]		
85.3 ± 2.9 nM	90.1%	3.6 ± 0.3 nM	81.2%	Cc1c(C(=O)[C@H]2[C@H](c3cc4ccccc4s3)C3CCCN3[C@]23C(=O)Nc2cc(Cl)ccc23)nnn1-c1c(Cl)cc(Cl)cc1Cl (stereo partly drawn) [4b, (1′S,2′S,3R)-1′-(Benzo[b]thiophen-2-yl)-6-chloro-2′-(5-methyl-1-(2,4,6-trichlorophenyl)-1H-1,2,3-triazole-4-carbonyl)-1′,2′,5′,6′,7′,7a′-hexahydrospiro[indoline-3,3′-pyrrolizin]-2-one]		
